Reference: ChEMBL document CHEMBL5661969, “Preclinical evaluation of a potent novel DNA-dependent protein kinase inhibitor NU7441” (Cancer Res, 2006)

How the values were obtained:
[1] = Inhibition of DNA-PK in Chinese hamster DNA-PK proficient V3-YAC cells assessed as potentiation of etoposide-induced cytotoxicity by measuring etoposide LD90 at 0.5 umol/L measured after 16 hrs by crystal violet staining based assay; parameters: species or system Cricetulus griseus; details: dose 0.5 µmol/L, condition cancer
[2] = Ratio of drug level in spleen to plasma of human SW620 cell xenografted athymic nude CD1 mouse at 10 mg/kg, ip measured after 90 mins by HPLC analysis; assay type: ADME, organism-based
Outline: (§1)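 Female CD-1 nu/nu mice bearing s.c. flank SW620 tumours (1×10^7 cells, ~650 mm³ at 10–14 days) given 10 mg/kg i.p. Tissues snap frozen, homogenised 1:3 in PBS. Acetonitrile precipitation, C18 HPLC with acetate pH 5/acetonitrile 75:25 mobile phase, UV 329 nm; tissue levels by method of addition. Tissue/plasma ratio, mean of three mice per time.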

[3] = biological target: DNA-dependent protein kinase catalytic subunit (Homo sapiens, UniProt P78527); test: Inhibition of human HeLa cell nuclear extract purified DNA-PK using p53 peptide as substrate by ELISA
[4] = Growth inhibition of human LoVo cells at 1 umol/L measured after 5 days by crystal violet staining based assay relative to control; assay type: toxicity, cell-based; details: dose 1 µmol/L, time 5 day, read-out: GI
Outline: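 LoVo and SW620 cells in 96-well plates under 5-day continuous exposure to agent, and growth measured relative to control.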

[5] = Clearance in BALB/c mouse at 5 mg/kg, iv by HPLC analysis; assay type: ADME, organism-based; details: in vivo
Outline: (§2)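 Female BALB/c mice dosed 5 mg/kg i.v. in 10% DMSO/10% cyclodextrin in saline, or 10 mg/kg i.p. or orally at 1 mg/mL in 40% PEG400/saline. Plasma taken at 5, 10, 15, 30, 60, 90, 120, 180, 240 and 360 min, three mice per time. Acetonitrile precipitation, C18 HPLC with UV detection at 329 nm against a plasma standard curve. Parameters derived from mean concentrations.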

[6] = Ratio of drug level in kidney to plasma of human SW620 cell xenografted athymic nude CD1 mouse at 10 mg/kg, ip measured after 15 mins by HPLC analysis; assay type: ADME, organism-based; details: kidney and plasma; outline: as §1
[7] = Ratio of drug level in spleen to plasma of human SW620 cell xenografted athymic nude CD1 mouse at 10 mg/kg, ip measured after 15 mins by HPLC analysis; assay type: ADME, organism-based; outline: as §1
[8] = Ratio of drug level in kidney to plasma of human SW620 cell xenografted athymic nude CD1 mouse at 10 mg/kg, ip measured after 240 mins by HPLC analysis; assay type: ADME, organism-based; outline: as §1
LoVo = test: Cell cycle arrest in human LoVo cells assessed as reduction in S-phase cell population at 1 umol/L measured after 1 hr by propidium iodide staining based flow cytometry relative to control; assay type: toxicity; parameters: scale not given: the % may be the effect or the level left; details: 1 µM, dose 1 µmol/L
Outline: (§3)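 Asynchronous SW620 or LoVo cells, seeded 24 h earlier, given control or 1 μmol/L agent medium for 1 h before ionizing radiation, etoposide or doxorubicin, then incubated a further 16 h. Cells fixed in 70% ethanol, stained with propidium iodide (400 μg/mL) plus RNase (1 mg/mL), and analysed by 488 nm flow cytometry.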

[9] = Ratio of drug level in kidney to plasma of human SW620 cell xenografted athymic nude CD1 mouse at 10 mg/kg, ip measured after 30 mins by HPLC analysis; assay type: ADME, organism-based; details: kidney and plasma; outline: as §1
[10] = AUClast in BALB/c mouse at 10 mg/kg, ip by HPLC analysis; assay type: ADME, organism-based; details: in vivo; outline: as §2
[11] = Ratio of drug level in brain to plasma of human SW620 cell xenografted athymic nude CD1 mouse at 10 mg/kg, ip measured after 15 mins by HPLC analysis; assay type: ADME, organism-based; details: brain and plasma, read-out: BPR; outline: as §1
[12] = Ratio of drug level in spleen to plasma of human SW620 cell xenografted athymic nude CD1 mouse at 10 mg/kg, ip measured after 60 mins by HPLC analysis; assay type: ADME, organism-based; outline: as §1
[13] = Inhibition of DNA-PK in Chinese hamster DNA-PK proficient V3-YAC cells assessed as potentiation of etoposide-induced cytotoxicity by measuring fold change in etoposide LD90 at 0.5 umol/L measured after 16 hrs by crystal violet staining based assay relative to etoposide alone; parameters: species or system Cricetulus griseus; details: dose 0.5 µmol/L, condition cancer
Outline: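 V3-YAC Chinese hamster ovary cells (human DNA-PKcs YAC, kept in 500 μg/mL G-418), RPMI 1640/10% FBS. Cells reseeded drug-free, colonies crystal violet stained after 10–14 days; LD90 ratio without/with inhibitor (DMR90).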

[14] = Ratio of drug level in kidney to plasma of human SW620 cell xenografted athymic nude CD1 mouse at 10 mg/kg, ip measured after 60 mins by HPLC analysis; assay type: ADME, organism-based; outline: as §1
[15] = Ratio of drug level in tumor to plasma of human SW620 cell xenografted athymic nude CD1 mouse at 10 mg/kg, ip measured after 90 mins by HPLC analysis; assay type: ADME, organism-based; details: tumor and plasma; outline: as §1
SW-620 [16] = test: Induction of DNA damage in human SW620 cells assessed as formation of gammaH2AX phosphorylation foci per cell at 1 umol/L measured after 1 hr by DAPI staining based immunofluorescence microscopic analysis; assay type: toxicity; details: sw-620, 1 h, 1 µM, dose 1 µmol/L
Outline: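 SW620 cells on coverslips at 50–70% confluence, preincubated 1 h ± 1 μmol/L agent, then 1 μmol/L etoposide for 1 h, washed three times, and kept ± agent for up to 24 h. Fixation in −20 °C methanol, then anti-γH2AX Ser139 antibody with FITC secondary and DAPI mounting. Foci counted in 30 nuclei from three areas per sample, in triplicate.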

[17] = AUCinfinity in BALB/c mouse at 10 mg/kg, po by HPLC analysis; assay type: ADME, organism-based; details: in vivo; outline: as §2
[18] = Ratio of drug level in brain to plasma of human SW620 cell xenografted athymic nude CD1 mouse at 10 mg/kg, ip measured after 240 mins by HPLC analysis; assay type: ADME, organism-based; details: brain and plasma, read-out: BPR; outline: as §1
[19] = AUCinfinity in BALB/c mouse at 10 mg/kg, ip by HPLC analysis; assay type: ADME, organism-based; details: in vivo; outline: as §2
[20] = Ratio of drug level in kidney to plasma of human SW620 cell xenografted athymic nude CD1 mouse at 10 mg/kg, ip measured after 90 mins by HPLC analysis; assay type: ADME, organism-based; outline: as §1
[21] = Cmax in BALB/c mouse at 10 mg/kg, ip by HPLC analysis; assay type: ADME, organism-based; details: in vivo; outline: as §2
[22] = Ratio of drug level in brain to plasma of human SW620 cell xenografted athymic nude CD1 mouse at 10 mg/kg, ip measured after 90 mins by HPLC analysis; assay type: ADME, organism-based; details: brain and plasma, read-out: BPR; outline: as §1
[23] = Tmax in BALB/c mouse at 10 mg/kg, ip by HPLC analysis; assay type: ADME, organism-based; details: in vivo; outline: as §2
[24] = Ratio of drug level in liver to plasma of human SW620 cell xenografted athymic nude CD1 mouse at 10 mg/kg, ip measured after 240 mins by HPLC analysis; assay type: ADME, organism-based; outline: as §1
[25] = Ratio of drug level in brain to plasma of human SW620 cell xenografted athymic nude CD1 mouse at 10 mg/kg, ip measured after 30 mins by HPLC analysis; assay type: ADME, organism-based; details: brain and plasma, read-out: BPR; outline: as §1
SW-620 [26] = test: Cell cycle arrest in human SW620 cells assessed as reduction in S-phase cell population at 1 umol/L measured after 1 hr by propidium iodide staining based flow cytometry relative to control; assay type: toxicity; parameters: scale not given: the % may be the effect or the level left; details: sw-620, 1 µM, dose 1 µmol/L; outline: as §3

Sequence of DNA-dependent protein kinase catalytic subunit (P78527 whole entry): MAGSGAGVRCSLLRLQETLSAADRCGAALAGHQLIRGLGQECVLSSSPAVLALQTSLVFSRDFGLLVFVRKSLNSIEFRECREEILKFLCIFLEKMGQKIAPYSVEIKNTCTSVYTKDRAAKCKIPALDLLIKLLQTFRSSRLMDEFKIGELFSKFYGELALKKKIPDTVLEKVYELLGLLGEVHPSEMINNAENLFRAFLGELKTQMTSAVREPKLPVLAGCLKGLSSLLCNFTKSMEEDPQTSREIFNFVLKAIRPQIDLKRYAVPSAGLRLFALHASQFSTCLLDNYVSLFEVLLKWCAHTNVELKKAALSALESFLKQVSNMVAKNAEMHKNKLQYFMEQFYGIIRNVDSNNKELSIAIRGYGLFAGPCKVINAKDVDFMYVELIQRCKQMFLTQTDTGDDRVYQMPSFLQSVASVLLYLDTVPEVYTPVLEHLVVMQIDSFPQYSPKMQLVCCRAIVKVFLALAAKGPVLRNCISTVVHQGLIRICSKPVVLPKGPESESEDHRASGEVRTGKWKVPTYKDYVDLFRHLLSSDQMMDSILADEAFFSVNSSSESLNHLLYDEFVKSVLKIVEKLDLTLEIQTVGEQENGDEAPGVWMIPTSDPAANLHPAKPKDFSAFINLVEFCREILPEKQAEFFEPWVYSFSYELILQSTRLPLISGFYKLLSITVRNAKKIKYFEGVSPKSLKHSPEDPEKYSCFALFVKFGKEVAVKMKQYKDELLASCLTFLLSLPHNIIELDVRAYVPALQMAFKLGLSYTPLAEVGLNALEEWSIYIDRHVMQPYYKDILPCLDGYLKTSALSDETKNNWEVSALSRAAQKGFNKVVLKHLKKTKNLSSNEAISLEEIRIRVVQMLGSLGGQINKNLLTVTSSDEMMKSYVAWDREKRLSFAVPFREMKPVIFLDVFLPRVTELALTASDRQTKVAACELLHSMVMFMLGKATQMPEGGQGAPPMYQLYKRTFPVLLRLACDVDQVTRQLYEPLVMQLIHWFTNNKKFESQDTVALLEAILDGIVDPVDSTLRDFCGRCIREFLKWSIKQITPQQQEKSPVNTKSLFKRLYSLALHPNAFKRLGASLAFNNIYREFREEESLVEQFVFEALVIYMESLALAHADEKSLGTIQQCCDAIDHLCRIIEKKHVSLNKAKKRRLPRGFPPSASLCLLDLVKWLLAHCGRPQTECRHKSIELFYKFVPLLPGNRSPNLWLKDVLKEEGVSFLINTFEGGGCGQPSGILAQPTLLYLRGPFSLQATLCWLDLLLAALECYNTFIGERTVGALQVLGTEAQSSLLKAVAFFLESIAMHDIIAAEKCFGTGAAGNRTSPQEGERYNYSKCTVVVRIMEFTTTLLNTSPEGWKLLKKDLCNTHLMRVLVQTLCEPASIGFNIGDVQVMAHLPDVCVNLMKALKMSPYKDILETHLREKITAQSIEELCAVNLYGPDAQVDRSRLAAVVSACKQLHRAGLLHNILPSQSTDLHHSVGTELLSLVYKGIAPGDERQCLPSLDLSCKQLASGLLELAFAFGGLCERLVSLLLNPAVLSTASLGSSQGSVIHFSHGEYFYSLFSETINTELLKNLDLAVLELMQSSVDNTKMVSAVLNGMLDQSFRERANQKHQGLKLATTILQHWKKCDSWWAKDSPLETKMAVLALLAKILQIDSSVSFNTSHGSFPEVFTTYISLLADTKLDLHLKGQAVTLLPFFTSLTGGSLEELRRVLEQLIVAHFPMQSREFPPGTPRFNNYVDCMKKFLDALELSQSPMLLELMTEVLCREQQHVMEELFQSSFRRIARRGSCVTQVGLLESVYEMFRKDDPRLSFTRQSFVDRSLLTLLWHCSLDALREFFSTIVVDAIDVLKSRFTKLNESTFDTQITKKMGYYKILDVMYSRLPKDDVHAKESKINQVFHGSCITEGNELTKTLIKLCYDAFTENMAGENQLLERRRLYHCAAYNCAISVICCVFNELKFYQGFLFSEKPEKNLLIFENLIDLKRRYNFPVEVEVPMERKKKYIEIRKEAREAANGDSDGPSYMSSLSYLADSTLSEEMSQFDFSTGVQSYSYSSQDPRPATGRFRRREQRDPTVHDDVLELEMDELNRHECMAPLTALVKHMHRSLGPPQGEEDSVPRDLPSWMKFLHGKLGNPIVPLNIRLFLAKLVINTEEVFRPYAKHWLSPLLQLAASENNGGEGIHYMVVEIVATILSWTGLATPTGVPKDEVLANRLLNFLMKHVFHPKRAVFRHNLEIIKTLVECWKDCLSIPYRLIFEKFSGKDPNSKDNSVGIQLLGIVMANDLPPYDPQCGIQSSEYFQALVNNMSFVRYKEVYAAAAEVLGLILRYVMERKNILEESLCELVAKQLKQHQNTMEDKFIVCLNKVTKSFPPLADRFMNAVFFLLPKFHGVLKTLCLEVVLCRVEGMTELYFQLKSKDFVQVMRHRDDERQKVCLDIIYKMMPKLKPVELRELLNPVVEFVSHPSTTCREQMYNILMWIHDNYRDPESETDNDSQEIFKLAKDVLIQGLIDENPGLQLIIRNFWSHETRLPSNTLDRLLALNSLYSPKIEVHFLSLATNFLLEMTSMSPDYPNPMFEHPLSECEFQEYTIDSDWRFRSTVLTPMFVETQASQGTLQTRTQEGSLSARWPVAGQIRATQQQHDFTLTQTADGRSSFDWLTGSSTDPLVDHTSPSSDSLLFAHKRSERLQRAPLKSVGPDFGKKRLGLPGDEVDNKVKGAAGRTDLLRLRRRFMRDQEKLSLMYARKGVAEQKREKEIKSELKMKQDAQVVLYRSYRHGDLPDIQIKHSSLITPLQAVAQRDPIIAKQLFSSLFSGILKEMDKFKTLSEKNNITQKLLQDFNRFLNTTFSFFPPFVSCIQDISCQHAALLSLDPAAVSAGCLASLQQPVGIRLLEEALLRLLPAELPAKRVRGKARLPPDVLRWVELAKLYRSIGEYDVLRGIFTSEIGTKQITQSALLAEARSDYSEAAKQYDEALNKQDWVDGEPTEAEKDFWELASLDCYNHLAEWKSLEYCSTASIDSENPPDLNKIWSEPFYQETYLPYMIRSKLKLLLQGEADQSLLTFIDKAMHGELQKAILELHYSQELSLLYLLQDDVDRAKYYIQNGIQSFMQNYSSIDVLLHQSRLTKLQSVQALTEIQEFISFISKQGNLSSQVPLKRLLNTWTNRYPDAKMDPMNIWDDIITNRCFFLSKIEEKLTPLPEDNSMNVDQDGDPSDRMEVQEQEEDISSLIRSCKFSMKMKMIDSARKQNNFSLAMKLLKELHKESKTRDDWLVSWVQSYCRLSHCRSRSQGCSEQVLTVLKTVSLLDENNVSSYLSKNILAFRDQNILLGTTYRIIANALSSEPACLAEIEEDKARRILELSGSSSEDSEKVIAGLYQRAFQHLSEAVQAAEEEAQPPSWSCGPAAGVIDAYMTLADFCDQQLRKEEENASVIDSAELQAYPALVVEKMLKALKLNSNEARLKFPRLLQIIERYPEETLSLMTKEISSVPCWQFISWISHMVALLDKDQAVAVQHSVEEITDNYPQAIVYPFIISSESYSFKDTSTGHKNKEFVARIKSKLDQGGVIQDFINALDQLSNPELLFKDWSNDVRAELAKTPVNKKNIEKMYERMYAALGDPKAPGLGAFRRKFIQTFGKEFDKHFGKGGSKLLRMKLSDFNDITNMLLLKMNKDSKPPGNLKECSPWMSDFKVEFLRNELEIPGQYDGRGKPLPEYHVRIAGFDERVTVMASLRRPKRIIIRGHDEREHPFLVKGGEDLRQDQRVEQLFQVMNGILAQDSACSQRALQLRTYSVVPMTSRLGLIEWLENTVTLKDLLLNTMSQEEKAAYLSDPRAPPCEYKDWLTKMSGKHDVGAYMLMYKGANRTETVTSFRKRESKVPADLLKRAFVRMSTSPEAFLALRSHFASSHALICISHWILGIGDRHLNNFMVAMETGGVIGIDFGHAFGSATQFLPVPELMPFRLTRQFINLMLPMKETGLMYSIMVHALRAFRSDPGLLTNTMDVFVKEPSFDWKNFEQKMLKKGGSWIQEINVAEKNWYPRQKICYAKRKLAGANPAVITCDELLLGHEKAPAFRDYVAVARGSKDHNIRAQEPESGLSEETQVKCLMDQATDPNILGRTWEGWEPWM

O=c1cc(N2CCOCC2)oc2c(-c3cccc4c3sc3ccccc34)cccc12
LD90 [1]: 0.8 µmol/L
Kp at 1.5 h [2]: 8.7
IC50 [3]: 14 nM
inhibition at 120 h, 1 µM [4]: 78%
clearance [5]: 65 mL/min/kg
Kp at 0.25 h [6]: 4.2
Kp at 0.25 h [7]: 4.6
Kp at 4 h [8]: 1
Activity (LoVo): 72%
Kp at 0.5 h [9]: 3.4
AUC(0-t) [10]: 2500 ng·h/mL
Kp at 0.25 h [11]: 1.1
Kp at 1 h [12]: 3.2
fold change (FC) [13]: 2.3
Kp at 1 h [14]: 3.6
Kp at 1.5 h [15]: 1.5
Activity (SW-620 [16]): 0.13
AUC(0-inf) [17]: 1200 ng·h/mL
Kp at 4 h [18]: 6.2
AUC(0-inf) [19]: 2530 ng·h/mL
Kp at 1.5 h [20]: 14
Cmax [21]: 2400 ng/mL
Kp at 1.5 h [22]: 3
Tmax [23]: 5 min
Kp at 4 h [24]: 5
Kp at 0.5 h [25]: 2.2
Activity (SW-620 [26]): 24%
